Data: ChEMBL document CHEMBL3994624, “Antimalarial Pyrido[1,2-a]benzimidazoles: Lead Optimization, Parasite Life Cycle Stage Profile, Mechanistic Evaluation, Killing Kinetics, and in Vivo Oral Efficacy in a Mouse Model” (J Med Chem, 2017)
≈ marks a conversion by molar mass, not a printed value. Calls of active or inactive are those of the source. The rule behind the calls is not given here.

Columns and labels:
Plasmodium falciparum [1] = assay: Anti-plasmodial activity against multidrug resistant Plasmodium falciparum K1 by [3H]-hypoxanthine incorporation assay; assay type: functional
Outline: (§1)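 P. falciparum asexual blood-stage growth inhibition by [3H]hypoxanthine incorporation; chloroquine and artesunate run as reference drugs in every experiment; IC50 given as mean of ≥2 independent experiments.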

Plasmodium falciparum [2] = assay: Anti-plasmodial activity against chloroquine-sensitive Plasmodium falciparum NF54 by [3H]-hypoxanthine incorporation assay; assay type: functional; outline: as §1
CHO = assay: Cytotoxicity against CHO cells after by MTT assay; assay type: cell-based; settings: Cricetulus griseus
[3] = Selectivity index, ratio of IC50 for CHO cells to IC50 for chloroquine-sensitive Plasmodium falciparum NF54; assay type: toxicity; settings: hamster, read-out: Ratio IC50
Outline: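 Selectivity index = IC50 CHO / IC50 PfNF54.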

Plasmodium falciparum [4] = assay: Anti-plasmodial activity against chloroquine-sensitive Plasmodium falciparum NF54 late 4/5 stage gametocytes assessed as reduction in ATP levels after 24 hrs by BacTiter-Glo reagent based bioluminescence assay; assay type: functional; settings: NF54, 24 h
Plasmodium falciparum [5] = assay: Ratio of IC50 for chloroquine-sensitive Plasmodium falciparum NF54 early 2/3 stage gametocytes to IC50 for chloroquine-sensitive Plasmodium falciparum NF54 late 4/5 stage gametocytes; assay type: functional
Outline: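 Early (stage II/III) and late (stage IV/V) gametocytes tested in parallel luciferase reporter assays; stage preference = EG IC50/LG IC50.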

Huh-7 = assay: Cytotoxicity against human HuH7 cells at 1 to 10 uM after 48 hrs by Alamarblue assay; assay type: cell-based; settings: huh-7, 48 h
Plasmodium berghei [6] = assay: Antimalarial activity against GFP-fused Plasmodium berghei ANKA liver stage infected in HuH7 cells pretreated for 1 hr followed by parasite infection after 48 hrs by luciferase reporter gene assay; assay type: functional, cell-based; settings: Huh-7
Ferriprotoporphyrin IX = assay: Inhibition of beta hematin formation in water/NP40/DMSO solution after 5 hrs
[7] = Metabolic stability in Balb/c mouse liver microsomes assessed as compound remaining at 1 uM in presence of NADPH after 30 mins by LC-MS/MS analysis; assay type: ADME, microsome; settings: read-out: Stability
Outline: (§2)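 Mouse and human liver microsomes; % compound remaining after 30 min.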

[8] = Metabolic stability in human liver microsomes assessed as compound remaining at 1 uM in presence of NADPH after 30 mins by LC-MS/MS analysis; assay type: ADME, microsome; settings: read-out: Stability; outline: as §2
Plasmodium falciparum [9] = assay: Anti-plasmodial activity against chloroquine-sensitive Plasmodium falciparum NF54 late 4/5 stage gametocytes after 48 hrs by luciferin-luciferase reaction based bioluminescence assay; assay type: functional; settings: NF54, 48 h
Plasmodium falciparum [10] = assay: Ratio of IC50 for chloroquine-sensitive Plasmodium falciparum NF54 after 24 hrs to IC50 for chloroquine-sensitive Plasmodium falciparum NF54 after 72 hrs; assay type: functional
[11] = Kinetic solubility of the compound in FaSSIF at pH 6.5 after 2 hrs by shake flask method; assay type: physicochemical; settings: read-out: Kinetic_solubility
Plasmodium berghei [12] = assay: Antimalarial activity against GFP-fused Plasmodium berghei ANKA infected in mouse assessed as reduction in parasitemia at 50 mg/kg, po administered once daily for 4 days by flow cytometry relative to control; assay type: functional; design: scale not given: the % may be the effect or the level left
Outline: (§3)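 P. berghei-infected mice, 3 per group. Compound formulated in 90/10 Tween80/ethanol (v/v), diluted 10-fold with water, given orally once daily at 4, 24, 48 and 72 h post-infection. Outcomes: % parasitemia reduction versus untreated control, mean survival days, and cured/infected. Mice with <40% reduction euthanized on day 4.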

Plasmodium berghei [13] = assay: Antimalarial activity against GFP-fused Plasmodium berghei ANKA infected in mouse assessed as mouse mean survival days at 50 mg/kg, po administered once daily for 4 days; assay type: functional
Outline: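 P. berghei-infected mice (n=3 per dose) dosed orally once daily on 4 consecutive days at 4, 24, 48 and 72 h after infection; compound in 90/10 Tween80/ethanol (v/v) diluted 10-fold with water. Read-outs were % parasitemia reduction, mean survival time in days and cure; mice with <40% parasitemia reduction euthanized on day 4.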

Plasmodium berghei [14] = assay: Antimalarial activity against GFP-fused Plasmodium berghei ANKA infected in mouse assessed as protection against parasitemia at 50 mg/kg, po administered once daily for 4 days measured 30 days post infection by light microscopy; assay type: functional, organism-based; outline: as §3
Plasmodium berghei [15] = assay: Antimalarial activity against GFP-fused Plasmodium berghei ANKA liver stage infected in HuH7 cells pretreated for 1 hr followed by parasite infection at 1 uM after 48 hrs by luciferase reporter gene assay; assay type: functional, cell-based

Row | SMILES | IC50 (Plasmodium falciparum [1]) | IC50 (Plasmodium falciparum [2]) | IC50 (CHO) | selectivity ratio [3] | IC50 (Plasmodium falciparum [4]) | Ratio IC50 (Plasmodium falciparum [5]) | Activity (Huh-7) | remaining at 0.5 h, 1 µM [7] | remaining at 0.5 h, 1 µM [8] | solubility kinetic at 2 h [11] | other results
1 | CCNCCNc1cc(-c2cccc(C(F)(F)F)c2)c(C#N)c2nc3ccccc3n12 | 340 nM | 210 nM | 5920 nM | 28 | 490 nM | 1.6 | Non-Toxic | – | – | – | –
2 | O=C1C(O)=C([C@H]2CC[C@H](c3ccc(Cl)cc3)CC2)C(=O)c2ccccc21 [ATOVAQUONE] | – | – | – | – | – | – | – | – | – | – | IC50 (Plasmodium berghei [6]): 1 nM
3 | CCNCCNc1cc(-c2ccc(C(F)(F)F)cc2)c(C#N)c2nc3cc(Cl)ccc3n12 | 30 nM | 30 nM | 8710 nM | 362 | – | 1.1 | Non-Toxic | 75% | 87% | – | IC50 (Ferriprotoporphyrin IX): < 45000 nM; IC50 (Plasmodium falciparum [9]): 820 nM; Ratio IC50 (Plasmodium falciparum [10]): 1.5 - 2
4 | CCNCCNc1cc(-c2ccc(C(F)(F)F)cc2)c(C#N)c2nc3cccc(Cl)c3n12 | 260 nM | 140 nM | 1630 nM | 5 | – | – | – | 93% | 89% | 10 µM (≈ 4.58 µg/mL) | Activity (Plasmodium berghei [12]): 85%; MSD (Plasmodium berghei [13]): 7 days; Activity (Plasmodium berghei [14]): inactive
5 | CCNCCNc1cc(-c2ccc(F)cc2)c(C#N)c2nc3ccccc3n12 | 540 nM | 330 nM | 11500 nM | 35 | 1770 nM | 2.1 | Non-Toxic | – | – | – | –
6 | COc1cc(NC(C)CCCN)c2ncccc2c1 (stereo unspecified) [PRIMAQUINE] | – | – | – | – | – | – | – | – | – | – | IC50 (Plasmodium berghei [6]): 8420 nM
7 | CCNCCNc1c(C)c(-c2ccc(C(F)(F)F)cc2)c(C#N)c2nc3ccccc3n12 | – | 1280 nM | – | – | 2570 nM | 0.8 | Non-Toxic | 80% | 85% | < 5 µM | IC50 (Plasmodium berghei [6]): 2850 nM; Activity (Plasmodium berghei [15]): Active
8 | CCNCCNc1cc(-c2cccc(F)c2)c(C#N)c2nc3ccccc3n12 | 1000 nM | 380 nM | 5180 nM | 13 | 3630 nM | 1.2 | Non-Toxic | 100% | 89% | 25 µM (≈ 9.34 µg/mL) | Activity (Plasmodium berghei [12]): 61%; MSD (Plasmodium berghei [13]): 24 days; Ratio IC50 (Plasmodium falciparum [10]): <1.5
9 | N#Cc1c(-c2ccc(C(F)(F)F)cc2)cc(NCCN2CCC(O)C2)n2c1nc1ccccc12 (stereo unspecified) | 30 nM | 40 nM | 6120 nM | 153 | – | – | – | 51% | – | < 5 µM | Ratio IC50 (Plasmodium falciparum [10]): 18
10 | Cc1c(-c2ccc(C(F)(F)F)cc2)c(C#N)c2nc3ccccc3n2c1NCCN1CCC(O)C1 (stereo unspecified) | 470 nM | 550 nM | 25000 nM | 45 | – | – | – | – | – | < 5 µM | –
11 | CCNCCNc1c(F)c(-c2ccc(C(F)(F)F)cc2)c(C#N)c2nc3ccccc3n12 | – | 5530 nM | – | – | – | – | – | 35% | 39% | 160 µM (≈ 70.6 µg/mL) | –
12 | CCc1nc(N)nc(N)c1-c1ccc(Cl)cc1 [PYRIMETHAMINE] | – | – | – | – | – | – | – | – | – | – | Ratio IC50 (Plasmodium falciparum [10]): 6
13 | CCNCCNc1cc(-c2ccc(Cl)cc2)c(C#N)c2nc3ccccc3n12 | 430 nM | 660 nM | 9600 nM | 15 | 690 nM | 1.5 | Non-Toxic | – | – | – | –
14 | CN1CCC(Nc2cc(-c3ccc(C(F)(F)F)cc3)c(C#N)c3nc4ccccc4n23)CC1 | 1000 nM | 440 nM | 5980 nM | 14 | – | – | – | 63% | 75% | < 5 µM | Ratio IC50 (Plasmodium falciparum [10]): <1.5
15 | N#Cc1c(-c2ccc(C(F)(F)F)cc2)cc(N2CCC(N)CC2)n2c1nc1ccccc12 | 700 nM | 950 nM | 15800 nM | 17 | – | – | – | 92% | 91% | < 5 µM | –
16 | CCNCCNc1cc(-c2ccc(C#N)cc2)c(C#N)c2nc3ccccc3n12 | 200 nM | 170 nM | 3900 nM | 23 | 2660 nM | 1.3 | Non-Toxic | – | – | – | –

Row | SMILES | IC50 (Plasmodium falciparum [1]) | IC50 (Plasmodium falciparum [2]) | IC50 (CHO) | selectivity ratio [3] | IC50 (Plasmodium falciparum [4]) | Ratio IC50 (Plasmodium falciparum [5]) | Activity (Huh-7) | remaining at 0.5 h, 1 µM [7] | remaining at 0.5 h, 1 µM [8] | solubility kinetic at 2 h [11] | other results
17 | CCN(CC)CCCC(C)Nc1cc(-c2ccc(C(F)(F)F)cc2)c(C#N)c2nc3ccccc3n12 (stereo unspecified) | 400 nM | 690 nM | 2910 nM | 4 | 3020 nM | 0.7 | Non-Toxic | 32% | 53% | 85 µM (≈ 42 µg/mL) | Ratio IC50 (Plasmodium falciparum [10]): <1.5
18 | CS(=O)(=O)c1ccc(-c2cnc(N)c(-c3ccc(C(F)(F)F)nc3)c2)cc1 [MMV-048] | – | – | – | – | – | – | – | 94% | 93% | – | –
19 | CCNCCNc1cc(-c2ccccc2)c(C#N)c2nc3ccccc3n12 | 1070 nM | 700 nM | 18300 nM | 26 | 1440 nM | – | Non-Toxic | – | – | – | –
20 | CCNCCNc1cc(-c2ccc(S(C)(=O)=O)cc2)c(C#N)c2nc3ccccc3n12 | 330 nM | 310 nM | 204000 nM | 658 | – | – | – | 86% | – | 40 µM (≈ 17.3 µg/mL) | –
21 | Cc1ncc2n1-c1ccc(Cl)cc1C(c1ccccc1F)=NC2 [MIDAZOLAM] | – | – | – | – | – | – | – | 1.3% | 0.1% | – | –
22 | CCNCCNc1cc(-c2ccc(C(F)(F)F)cc2)c(C#N)c2nc3ncccc3n12 | 130 nM | 140 nM | 4100 nM | 5 | – | – | – | – | – | 10 µM (≈ 4.24 µg/mL) | –
23 | CCNCCNc1cc(C2CCCC2)c(C#N)c2nc3ccccc3n12 | 820 nM | 830 nM | 3770 nM | 5 | 670 nM | 1.7 | Non-Toxic | – | – | – | –
24 | N#Cc1c(-c2ccc(C(F)(F)F)cc2)cc(NCCN2CCC(O)CC2)n2c1nc1ccccc12 | – | 1100 nM | – | – | – | – | – | – | – | < 5 µM | –
25 | CCNCCNc1cc(-c2ccc(C(=O)OC)cc2)c(C#N)c2nc3ccccc3n12 | – | 1560 nM | – | – | 1680 nM | 1.4 | Non-Toxic | – | – | – | –
26 | N#Cc1c(-c2ccc(C(F)(F)F)cc2)cc(NCCn2ccnc2)n2c1nc1ccccc12 | 790 nM | 390 nM | 10500 nM | 27 | 1020 nM | 1.1 | Non-Toxic | – | – | – | IC50 (Ferriprotoporphyrin IX): < 45000 nM; Ratio IC50 (Plasmodium falciparum [10]): 1.5 - 2
27 | N#Cc1c(-c2ccc(C(F)(F)F)cc2)cc(N2CCC(N)CC2)n2c1nc1cc(Cl)cc(Cl)c12 | 210 nM | 180 nM | 2980 nM | 7.3 | – | – | – | – | – | – | –
28 | N#Cc1c(-c2ccc(C(F)(F)F)cc2)cc(NC2CCNCC2)n2c1nc1ccccc12 | 820 nM | 360 nM | 16500 nM | 46 | 1160 nM | 1.6 | Non-Toxic | 65% | 99% | – | IC50 (Plasmodium berghei [6]): 3310 nM; Activity (Plasmodium berghei [15]): Active
29 | CCNCCNc1cc(C2CCCCC2)c(C#N)c2nc3ccccc3n12 | 670 nM | 470 nM | 3190 nM | 7 | 460 nM | 3.3 | Non-Toxic | 42% | – | 10 µM (≈ 3.61 µg/mL) | –
30 | CCNCCNc1cc(-c2ccc(C(F)(F)F)cc2)c(C#N)c2nc3cccc(Br)c3n12 | 240 nM | 150 nM | 1550 nM | 2 | – | – | – | – | – | – | –
31 | CNC1CCN(c2cc(-c3ccc(C(F)(F)F)cc3)c(C#N)c3nc4ccccc4n23)CC1 | 900 nM | 840 nM | 6310 nM | 8 | – | – | – | – | – | – | –
